Measured values collected from several papers.
Lines come from different studies, so protocols differ.

| Structure (SMILES) | technique | medium | time | pH | temperature | notes | solubility |
| --- | --- | --- | --- | --- | --- | --- | --- |
| CC(=O)C(C)n1c(CN2CCN(c3cccc(Cl)c3)CC2)nc2c1c(=O)n(C)c(=O)n2C (stereo not drawn) |  | PBS |  |  |  |  | > 20 µM |
| Cn1cnc2ccc(Nc3c(F)ccc(NS(=O)(=O)N4CC(F)C4)c3Cl)c(Cl)c2c1=O |  | aqueous buffer |  | pH 2.05 |  |  | 2 µg/mL |
| O=[N+]([O-])c1cccc(/C=N/c2c(-c3ccccc3)nc3ccc(Cl)cn23)c1 |  | aqueous buffer |  | pH 7 |  |  | 25 µg/mL |
| Cn1cncc1[C@@](N)(c1ccc(Cl)cc1)c1ccc2c(c1)c(-c1cccc(Cl)c1)cc(=O)n2C |  | simulated gastric fluid |  | pH 1.02 | 25 °C | acidic | > 3750 µg/mL |
| O=[N+]([O-])c1ccc(/C=N/c2c(-c3ccccc3)nc3ccc(Cl)cn23)cc1 |  | aqueous buffer |  | pH 7 |  |  | 25 µg/mL |
| CC(=Nc1ccc(N=Cc2ccc3[nH]cnc3c2)cc1)N(C)C | shake flask | PBS | 24 h | pH 7.4 | 25 °C |  | ~20 µg/mL |
| Cc1c(C(=O)O)ccc2c3n(nc12)[C@@H]1[C@H](C3)N(CC2CC2)[C@@]2(C(=O)Nc3cc(Cl)ccc32)[C@H]1c1cccc(Cl)c1F |  | FaSSIF |  |  |  |  | 50 µg/mL |
| O=C(C=Cc1ccccc1)Nc1cc(-c2ccnc(N3CCC(O)CC3)c2)ccn1 |  | water |  | pH 7.4 |  |  | ~115 µg/mL |
| CCCc1cc(C(=O)OC)c(NC(=O)C2CCN(C(C)=O)CC2)s1 |  | PBS |  |  |  |  | > 20 µM |
| N=C(N)NCCC[C@H](NC(=O)[C@@H](NC(=O)[C@H](Cc1cscn1)NC(=O)CCc1ccccc1)C1CCCCC1)C(=O)c1nc2ccccc2s1 |  | PBS | 90 min | pH 7.4 |  |  | > 10 µM |
| Cc1ccc(Cn2cc(C(=O)NN)c(=O)c3cc(Oc4ccccc4)ccc32)cc1 | shake flask | PBS | 24 h | pH 6.5 | 25 °C |  | < 5 µM |
| C/C(=N/c1ccc(/N=C/c2ccc(/C=N/c3ccc(/N=C(/C)N(C)C)cc3)cc2)cc1)N(C)C | shake flask | PBS |  | pH 7.4 | 25 °C |  | 0.38 µg/mL |
